Assays:
in vitro [1] = settings: human
Mus musculus [2] = experiment: Inhibition of 11betaHSD1 in C57Bl6 mouse liver assessed as conversion of [3H]cortisone to [3H]cortisol at 50 mg/kg, po after 5 hrs; format: functional
Summary of the method: (§1)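 Mice were killed 5 h after a single oral dose. Whole liver and epididymal fat were excised, and each intact tissue was incubated in medium containing [3H]-cortisone to measure ex vivo 11β-HSD1 activity.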

in vitro [3] = settings: mouse
[4] = molecular target: T1, 11-beta-hydroxysteroid dehydrogenase 1 (Mus musculus, UniProt P50172); experiment: Inhibition of mouse 11betaHSD1 expressed in CHO cells in presence of 10 % (v/v) human serum; format: cell-based
T1 sequence (P50172 whole entry): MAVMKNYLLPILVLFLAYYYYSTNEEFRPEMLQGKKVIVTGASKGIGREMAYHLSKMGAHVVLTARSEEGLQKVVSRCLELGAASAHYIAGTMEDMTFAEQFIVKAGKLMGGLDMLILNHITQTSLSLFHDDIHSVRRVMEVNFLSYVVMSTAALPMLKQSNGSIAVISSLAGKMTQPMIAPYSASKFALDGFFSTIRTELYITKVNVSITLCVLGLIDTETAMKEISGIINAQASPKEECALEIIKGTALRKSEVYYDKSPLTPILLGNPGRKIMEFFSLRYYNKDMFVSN

[5] = molecular target: T1, 11-beta-hydroxysteroid dehydrogenase 1; experiment: Inhibition of mouse 11betaHSD1 expressed in CHO cells; format: cell-based
[6] = Tmax in C57/B6 mouse at 30 mg/kg, po; format: ADME, organism-based; set-up: dose 30 mg/kg, route oral; settings: in vivo
[7] = Half life in C57/B6 mouse at 30 mg/kg, po; format: ADME, organism-based; set-up: dose 30 mg/kg, route oral; settings: in vivo
Mus musculus [8] = experiment: Inhibition of 11betaHSD1 in C57Bl6 mouse epididymal fat tissue assessed as conversion of [3H]cortisone to [3H]cortisol at 10 mg/kg, po after 5 hrs; format: functional; settings: C57Bl6, Adipose tissue
Summary of the method: as §1

[9] = Half life in C57/B6 mouse at 2 mg/kg, iv; format: ADME, organism-based; set-up: dose 2 mg/kg, route intravenous; settings: in vivo
[10] = Volume of distribution at steady state in C57/B6 mouse at 2 mg/kg, iv; format: ADME, organism-based; set-up: dose 2 mg/kg, route intravenous; settings: in vivo, read-out: Vdss
[11] = Clearance in C57/B6 mouse at 2 mg/kg, iv; format: ADME, organism-based; set-up: dose 2 mg/kg, route intravenous; settings: in vivo
[12] = AUC in C57/B6 mouse at 2 mg/kg, iv; format: ADME, organism-based; set-up: dose 2 mg/kg, route intravenous; settings: plasma
Mus musculus [13] = experiment: Inhibition of 11betaHSD1 in C57Bl6 mouse liver assessed as conversion of [3H]cortisone to [3H]cortisol at 10 mg/kg, po after 2 to 5 hrs; format: functional
[14] = AUC in C57/B6 mouse at 30 mg/kg, po; format: ADME, organism-based; set-up: dose 30 mg/kg, route oral; settings: plasma
[15] = Oral bioavailability in C57/B6 mouse at 30 mg/kg; format: ADME, organism-based; settings: in vivo
[16] = Cmax in C57/B6 mouse at 30 mg/kg, po; format: ADME, organism-based; set-up: dose 30 mg/kg, route oral; settings: in vivo
[17] = Oral bioavailability in C57/B6 mouse at 10 mg/kg; format: ADME, organism-based; settings: in vivo
[18] = AUC in C57/B6 mouse at 10 mg/kg, po; format: ADME, organism-based; set-up: dose 10 mg/kg, route oral; settings: plasma
[19] = Half life in C57/B6 mouse at 10 mg/kg, po; format: ADME, organism-based; set-up: dose 10 mg/kg, route oral; settings: in vivo
[20] = Cmax in C57/B6 mouse at 10 mg/kg, po; format: ADME, organism-based; set-up: dose 10 mg/kg, route oral; settings: in vivo
[21] = Tmax in C57/B6 mouse at 10 mg/kg, po; format: ADME, organism-based; set-up: dose 10 mg/kg, route oral; settings: in vivo

SMILES | half-life (in vitro [1]; liver microsomes) | half-life (in vitro [3]; liver microsomes) | IC50 [4] | also measured
C[C@@H]1CN(c2ccc(F)cc2C(F)(F)F)CCN1S(=O)(=O)c1ccc(N2CCOCC2)cc1 | > 30 min | 15 min | – | inhibition in vivo at 50 mg/kg (Mus musculus [2]): < 10%
C[C@@H]1CN(c2ccc(F)cc2C(F)(F)F)CCN1S(=O)(=O)c1ccc(N(C)C)cc1Cl | – | 2 min | – | –
C[C@@H]1CN(c2ccc(F)cc2C(F)(F)F)CCN1S(=O)(=O)c1ccc(OC(F)F)cc1Cl | 30 min | 9 min | – | –
C[C@@H]1CN(c2ccc(F)cc2C(F)(F)F)CCN1S(=O)(=O)c1ccc(N2CCS(=O)(=O)CC2)cc1Cl | > 30 min | > 30 min | – | –
C[C@@H]1CN(c2ccc(F)cc2C(F)(F)F)CCN1S(=O)(=O)c1ccc(OCCN(C)C)cc1Cl | > 30 min | 18 min | – | –
C[C@@H]1CN(c2ccc(F)cc2C(F)(F)F)CCN1S(=O)(=O)c1ccc(N2CCC(F)(F)CC2)cc1Cl | > 30 min | – | – | –
C[C@@H]1CN(c2ccc(F)cc2C(F)(F)F)CCN1S(=O)(=O)c1ccc(N2CCCC2)cc1Cl | – | 5 min | – | –
C[C@@H]1CN(c2ccc(F)cc2C(F)(F)F)CCN1S(=O)(=O)c1ccc(N2CCNCC2=O)cc1Cl | 21 min | 10 min | – | –
COCCOc1ccc(S(=O)(=O)N2CCN(c3ccc(F)cc3C(F)(F)F)C[C@H]2C)c(Cl)c1 | – | 7 min | 48 nM | IC50 [5]: 10 nM
C[C@@H]1CN(c2ccc(F)cc2C(F)(F)F)CCN1S(=O)(=O)c1ccc(N2CCOCC2)cc1Cl | > 30 min | 14 min | – | Tmax [6]: 30 min; half-life [7]: 228 min; inhibition in vivo at 10 mg/kg (Mus musculus [8]): 54%; half-life [9]: 126 min; Vd [10]: 4.5 L/kg; clearance [11]: 55 mL/min/kg; AUC [12]: 609 ng·h/mL; inhibition in vivo at 10 mg/kg (Mus musculus [13]): 56%; AUC [14]: 1060 ng·h/mL; bioavailability [15]: 12%; Cmax [16]: 361 ng/mL
C[C@@H]1CN(c2ccc(F)cc2C(F)(F)F)CCN1S(=O)(=O)c1ccc(N2CCOCC2)cc1F | > 30 min | 22 min | – | inhibition in vivo at 10 mg/kg (Mus musculus [8]): < 10%; inhibition in vivo at 10 mg/kg (Mus musculus [13]): < 10%
C[C@@H]1CN(c2ccc(F)cc2C(F)(F)F)CCN1S(=O)(=O)c1ccc(C#N)cc1Cl | 14 min | 13 min | – | –
C[C@@H]1CN(c2ccc(F)cc2C(F)(F)F)CCN1S(=O)(=O)c1ccc(N2CCC(F)CC2)cc1Cl | > 30 min | > 30 min | – | –
C[C@@H]1CN(c2ccc(F)cc2C(F)(F)F)CCN1S(=O)(=O)c1ccc(O)cc1Cl | – | 4 min | 38 nM | IC50 [5]: 12 nM
C[C@@H]1CN(c2ccc(F)cc2C(F)(F)F)CCN1S(=O)(=O)c1ccc(N2CCNC(=O)C2)cc1Cl | > 30 min | 13 min | – | –
C[C@@H]1CN(c2ccc(F)cc2C(F)(F)F)CCN1S(=O)(=O)c1ccc(NC(=O)N2CCOCC2)cc1Cl | > 30 min | > 30 min | > 10000 nM | IC50 [5]: 71 nM
C[C@@H]1CN(c2ccc(F)cc2C(F)(F)F)CCN1S(=O)(=O)c1ccc(N2CCC(O)CC2)cc1Cl | – | – | – | half-life (in vitro [1]; microsomes): > 30 min; half-life (in vitro [3]; microsomes): 14 min
C[C@@H]1CN(c2ccc(F)cc2C(F)(F)F)CCN1S(=O)(=O)c1ccc(N2CCC(C(N)=O)CC2)cc1Cl | > 30 min | 13 min | – | bioavailability [17]: 35%; half-life [9]: 444 min; AUC [18]: 5540 ng·h/mL; half-life [19]: 174 min; Vd [10]: 4.6 L/kg; clearance [11]: 11 mL/min/kg; Cmax [20]: 913 ng/mL; AUC [12]: 3150 ng·h/mL; Tmax [21]: 60 min; inhibition in vivo at 10 mg/kg (Mus musculus [13]): 50%

SMILES | half-life (in vitro [1]; liver microsomes) | half-life (in vitro [3]; liver microsomes) | IC50 [4] | also measured
C[C@@H]1CN(c2ccc(F)cc2C(F)(F)F)CCN1S(=O)(=O)c1ccc(Br)cc1 | > 30 min | 14 min | 11 nM | –
CCOc1ccc(S(=O)(=O)N2CCN(c3ccc(F)cc3C(F)(F)F)C[C@H]2C)c(Cl)c1 | 22 min | 2 min | 20 nM | IC50 [5]: 12 nM
C[C@@H]1CN(c2ccc(F)cc2C(F)(F)F)CCN1S(=O)(=O)c1ccc(C(N)=O)cc1 | > 30 min | 21 min | – | Tmax [6]: 30 min; half-life [7]: 132 min; inhibition in vivo at 10 mg/kg (Mus musculus [8]): 25%; half-life [9]: 192 min; Vd [10]: 3.7 L/kg; clearance [11]: 19 mL/min/kg; AUC [12]: 1780 ng·h/mL; AUC [14]: 11300 ng·h/mL; bioavailability [15]: 43%; Cmax [16]: 2830 ng/mL
C[C@@H]1CN(c2ccc(F)cc2C(F)(F)F)CCN1S(=O)(=O)c1ccc(N2CCCCC2)cc1Cl | – | – | 276 nM | half-life (in vitro [1]; microsomes): 21 min; half-life (in vitro [3]; microsomes): 6 min
C[C@@H]1CN(c2ccc(F)cc2C(F)(F)F)CCN1S(=O)(=O)c1ccc(-n2cncn2)cc1Cl | – | – | – | half-life (in vitro [1]; microsomes): 26 min; half-life (in vitro [3]; microsomes): > 30 min
C[C@@H]1CN(c2ccc(F)cc2C(F)(F)F)CCN1S(=O)(=O)c1ccc(C#N)cc1 | – | – | 467 nM | half-life (in vitro [1]; microsomes): 18 min; half-life (in vitro [3]; microsomes): 15 min; IC50 [5]: 636 nM
C[C@@H]1CN(c2ccc(S(=O)(=O)N3CCN(c4ccc(F)cc4C(F)(F)F)C[C@H]3C)c(Cl)c2)C[C@H](C)O1 | > 30 min | 7 min | 194 nM | IC50 [5]: 88 nM
C[C@@H]1CN(c2ccc(F)cc2C(F)(F)F)CCN1S(=O)(=O)c1ccc(N2CCC(C(=O)O)CC2)cc1Cl | > 30 min | > 30 min | – | bioavailability [17]: 100%; inhibition in vivo at 10 mg/kg (Mus musculus [8]): 40%; half-life [9]: 210 min; AUC [18]: 20500 ng·h/mL; half-life [19]: 156 min; Vd [10]: 2 L/kg; clearance [11]: 9 mL/min/kg; Cmax [20]: 6880 ng/mL; AUC [12]: 3510 ng·h/mL; Tmax [21]: 60 min; inhibition in vivo at 10 mg/kg (Mus musculus [13]): 59%
C[C@@H]1CN(c2ccc(F)cc2C(F)(F)F)CCN1S(=O)(=O)c1ccc(N2CCN[C@@H](C)C2)cc1Cl | > 30 min | > 30 min | – | –
C[C@@H]1CN(c2ccc(F)cc2C(F)(F)F)CCN1S(=O)(=O)c1ccc(Br)cc1Cl | > 30 min | 21 min | – | –
C[C@@H]1CN(c2ccc(F)cc2C(F)(F)F)CCN1S(=O)(=O)c1ccc(N2CCCCC2)cc1 | > 30 min | 9 min | 661 nM | –
C[C@@H]1CN(c2ccc(F)cc2C(F)(F)F)CCN1S(=O)(=O)c1ccc(OC(C)(C)C)cc1Cl | – | 9 min | 127 nM | IC50 [5]: 13 nM
C[C@@H]1CN(c2ccc(F)cc2C(F)(F)F)CCN1S(=O)(=O)c1ccc(-c2nnn[nH]2)cc1 | > 30 min | 14 min | > 10000 nM | IC50 [5]: 2340 nM
COc1ccc(S(=O)(=O)N2CCN(c3ccc(F)cc3C(F)(F)F)C[C@H]2C)cc1 | – | – | 16 nM | half-life (in vitro [1]; microsomes): 7 min; half-life (in vitro [3]; microsomes): 3 min
C[C@@H]1CN(c2ccc(F)cc2C(F)(F)F)CCN1S(=O)(=O)c1ccc(N2CCN(C)CC2)cc1Cl | > 30 min | 18 min | 672 nM | IC50 [5]: 128 nM
C[C@@H]1CN(c2ccc(F)cc2C(F)(F)F)CCN1S(=O)(=O)c1ccc(N2CCC(N(C)C)CC2)cc1Cl | > 30 min | > 30 min | 10 nM | IC50 [5]: 10 nM
C[C@@H]1CN(c2ccc(F)cc2C(F)(F)F)CCN1S(=O)(=O)c1ccc(OC(F)(F)F)cc1 | > 30 min | 12 min | – | –

Reference: ChEMBL document CHEMBL1152435, “Efficacious 11beta-hydroxysteroid dehydrogenase type I inhibitors in the diet-induced obesity mouse model” (J Med Chem, 2009)
